Experimental data: ChEMBL document CHEMBL1153989, “Synthesis and antiviral activities of novel acylhydrazone derivatives targeting HIV-1 capsid protein” (Bioorg Med Chem Lett, 2009)
pEC50: −log10 of the molar value.

What was measured:
[1] = Therapeutic index, TC50 for human CEM174 cells to EC50 for SIV-induced syncytium; assay type: cell-based; conditions: read-out: TI
Summary of the method: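 Index calculated as TC₅₀ (MTT, uninfected CEM174, 5 days) divided by EC₅₀ (inhibition of SIV syncytium formation in CEM174 cells infected with 100 TCID₅₀ per well, 5 days, microscopic scoring).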

[2] = Cytotoxicity against uninfected human CEM174 cells after 5 days by MTT assay; assay type: cell-based; conditions: read-out: TC50
Summary of the method: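 Uninfected CEM174 cells under the antiviral assay conditions (5 days, 37 °C, 5% CO₂, humidified) with compound dilutions. Proliferation read by MTT reduction. TC₅₀ is the concentration inhibiting proliferation by 50%.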

[3] = tested on: Simian immunodeficiency virus; test: Antiviral activity against SIV-induced syncytium in human CEM174 cells assessed as inhibition of virus-induced cytopathogenicity after 5 days; assay type: functional, organism-based; conditions: CEM174, 120 h
Summary of the method: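 CEM174 cells at 1 × 10⁵ cells/mL, infected with 100 TCID₅₀ SIV per well, with serial compound dilutions; 5 days at 37 °C, 5% CO₂, humidified. Syncytium (giant cell) formation scored by microscope. EC₅₀ is the concentration giving 50% protection against SIV cytopathogenicity. Indinavir at 1 × 10⁻⁶ mol/L served as positive control.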

[4] = molecular target: Structural capsid protein (Human immunodeficiency virus 1) (UniProt Q76129); test: Binding affinity to HIV1 capsid protein assessed as decrease in assembly rate by turbidity-based ultraviolet spectrophotometry (RVb= 59.2+/-0.3 milliOD/min)
[5] = molecular target: Structural capsid protein (Human immunodeficiency virus 1) (UniProt Q76129); test: Binding affinity to HIV1 capsid protein assessed as assembly rate at 20 uM by turbidity-based ultraviolet spectrophotometry
[6] = molecular target: Structural capsid protein (Human immunodeficiency virus 1) (UniProt Q76129); test: Binding affinity to HIV1 capsid protein assessed as assembly rate at 40 uM by turbidity-based ultraviolet spectrophotometry
[7] = molecular target: Structural capsid protein (Human immunodeficiency virus 1) (UniProt Q76129); test: Binding affinity to HIV1 capsid protein assessed as assembly rate at 10 uM by turbidity-based ultraviolet spectrophotometry

Chain of Structural capsid protein (Human immunodeficiency virus 1) (Q76129 as listed by the source): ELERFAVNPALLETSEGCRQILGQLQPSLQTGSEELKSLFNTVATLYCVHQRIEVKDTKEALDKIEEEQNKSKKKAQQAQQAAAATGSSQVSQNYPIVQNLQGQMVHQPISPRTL

pEC50 [3] | SMILES | selectivity ratio [1] | CC50 at 120 h [2] [µM] | Activity (milli optical density/minute) [4] | Activity (milli optical density/minute) [5] | Activity (milli optical density/minute) [6] | Activity (milli optical density/minute) [7]
5.25 | O=C(N/N=C/c1ccccc1)c1ccc([N+](=O)[O-])cc1 | 5.3 | 29.6 | – | – | – | –
6.28 | O=[N+]([O-])c1ccc(S(=O)(=O)N2CCC(c3ccccc3)=N2)cc1 | > 192 | > 100 | – | – | – | –
4.51 | COc1ccc(C(=O)N/N=C/c2ccccc2)cc1 | > 3.22 | > 100 | – | – | – | –
6.05 | Cc1ccc(S(=O)(=O)N[C@@H](Cc2ccccc2)C(=O)NN=C2CCCCC2)cc1 | 87.6 | 78.3 | – | – | – | –
5.61 | Cc1ccc(S(=O)(=O)N[C@@H](Cc2ccccc2)C(=O)N/N=C/c2ccco2)cc1 | 40.6 | 99.8 | – | – | – | –
4.44 | O=C(N/N=C/c1ccccc1)[C@H](CO)NS(=O)(=O)c1ccc(Br)cc1 | 2.2 | 80.2 | – | – | – | –
6.52 | C/C(=N\NC(=O)[C@H](Cc1ccccc1)NS(=O)(=O)c1ccc(C)cc1)c1ccccc1 | 70.7 | 21.2 | – | – | – | –
5.35 | Cc1ccc(S(=O)(=O)N[C@@H](Cc2ccccc2)C(=O)N/N=C/c2ccccc2F)cc1 | > 22.5 | > 100 | – | – | – | –
6.02 | O=S(=O)(N/N=C/c1ccccc1)c1ccc(Br)cc1 | > 105 | > 100 | – | – | – | –
6.57 | Cc1ccc(S(=O)(=O)N[C@@H](Cc2ccccc2)C(=O)NN=C(c2ccccc2)c2ccccc2)cc1 | > 365 | > 100 | – | – | – | –
6.44 | Cc1ccc(S(=O)(=O)N/N=C/c2ccccc2)cc1 | 88.1 | 31.7 | – | – | – | –
6.40 | C/C(=N\NC(=O)[C@H](Cc1ccccc1)NS(=O)(=O)c1ccc(C)cc1)c1cccc2ccccc12 | 123 | 49.1 | – | – | – | –
5.55 | Cc1ccc(S(=O)(=O)N[C@@H](Cc2ccccc2)C(=O)N/N=C/c2ccc(Cl)cc2)cc1 | 3.4 | 9.4 | – | – | – | –
6.19 | CC(=O)Nc1ccc(S(=O)(=O)N/N=C/c2ccccc2)cc1 | 61.5 | 40 | – | – | – | –
4.82 | CC(=O)Nc1ccc(S(=O)(=O)NCC(=O)N/N=C/c2ccccc2)cc1 | > 6.6 | > 100 | – | – | – | –
5.70 | O=C(N[C@@H](CO)C(=O)N/N=C/c1ccccc1)c1ccc([N+](=O)[O-])cc1 | > 50 | > 100 | – | – | – | –
5.88 | CC(=O)Nc1ccc(S(=O)(=O)N[C@@H](CO)C(=O)N/N=C/c2ccccc2)cc1 | > 75.8 | > 100 | – | – | – | –
4.82 | O=C(N/N=C/c1ccccc1)[C@H](Cc1ccccc1)NS(=O)(=O)c1ccc(Br)cc1 | > 6.5 | > 100 | – | – | – | –
– | Cc1ccc(NC(=O)NCCSCc2ccc(CN(C)C)o2)cc1Cl | – | – | 33.4 | – | – | –
5.52 | O=C(N[C@@H](Cc1ccccc1)C(=O)N/N=C/c1ccccc1)c1ccc([N+](=O)[O-])cc1 | 6.2 | 18.7 | – | – | – | –
5.26 | Cc1ccc(S(=O)(=O)N[C@@H](Cc2ccccc2)C(=O)N/N=C/c2ccc(Br)cc2)cc1 | 15 | 82.5 | – | – | – | –
5.99 | O=C(CNC(=O)c1ccc([N+](=O)[O-])cc1)N/N=C/c1ccccc1 | > 97.1 | > 100 | – | – | – | –

SMILES | pEC50 [3] | selectivity ratio [1] | CC50 at 120 h [2] [µM] | Activity (milli optical density/minute) [4] | Activity (milli optical density/minute) [5] | Activity (milli optical density/minute) [6] | Activity (milli optical density/minute) [7]
CC(=O)Nc1ccc(S(=O)(=O)N[C@@H](Cc2ccccc2)C(=O)N/N=C/c2ccccc2)cc1 | 6.33 | > 213 | > 100 | 20.8 | – | – | –
Cc1ccc(S(=O)(=O)NCC(=O)N/N=C/c2ccccc2)cc1 | 5.82 | 55.7 | 83.5 | 23.1 | – | – | –
COc1cc(/C=N/NC(=O)[C@H](Cc2ccccc2)NS(=O)(=O)c2ccc(C)cc2)ccc1O | 6.68 | > 476 | > 100 | 10.6 | 10.9 | 7.7 | 14
Cc1ccc(S(=O)(=O)N[C@@H](Cc2ccccc2)C(=O)N/N=C/c2ccccc2)cc1 | 6.40 | 125 | 50 | 18.9 | – | – | –
Cc1ccc(S(=O)(=O)N[C@@H](Cc2ccccc2)C(=O)N/N=C/c2ccc3c(c2)OCO3)cc1 | 6.77 | > 588 | > 100 | 7.9 | 7.4 | 2.5 | 13.2
Cc1ccc(S(=O)(=O)N[C@@H](Cc2ccccc2)C(=O)N/N=C/c2ccc([N+](=O)[O-])cc2)cc1 | 5.18 | 1.5 | 9.8 | 31.9 | – | – | –
O=C(CNS(=O)(=O)c1ccc(Br)cc1)N/N=C/c1ccccc1 | 6.48 | 284 | 92.8 | 22.5 | – | – | –
Cc1ccc(/C=N/NC(=O)[C@H](Cc2ccccc2)NS(=O)(=O)c2ccc(C)cc2)cc1 | 5.00 | > 10.1 | > 100 | 46 | – | – | –
O=S(=O)(c1ccc(Br)cc1)N1CCC(c2ccccc2)=N1 | 7.00 | 382 | 38.2 | 17.3 | – | – | –
COc1ccc(C(=O)NCC(=O)N/N=C/c2ccccc2)cc1 | 5.70 | 31.9 | 63.8 | 43.5 | – | – | –
COc1ccc(C(=O)N[C@@H](CO)C(=O)N/N=C/c2ccccc2)cc1 | 6.22 | 76 | 45.6 | 21.7 | – | – | –
COc1ccc(C(=O)N[C@@H](Cc2ccccc2)C(=O)N/N=C/c2ccccc2)cc1 | 6.70 | > 500 | > 100 | 22.6 | – | – | –
Cc1ccc(S(=O)(=O)N[C@@H](CO)C(=O)N/N=C/c2ccccc2)cc1 | 5.79 | 3.2 | 5.19 | 24.4 | – | – | –
